Bioassay records as filed in PubChem.
Most compounds without a hit are left out; they make up all but 3.3% or so of the library.
SENP1 inh = blocks the human SENP1 SUMO protease catalytic domain; recombinant SENP1 catalytic domain, CyPet-SUMO1-YPet FRET cleavage; Q9P0U3; 360,000 tested, 0.21% active; inhibition, % at 10 µM;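 active means inhibition at least 30% at 10 µM, raw YFP signal under a set limit, fluorescence ratio 0.5 to 1.5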
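System: Recombinant human SENP1 catalytic domain, His6-tagged | Incubation: Enzyme reaction for 50 min at room temperature, dark | Medium: Tris pH 8 with BME, BSA, NP40 and catalase | Also added: 25 nM SUMO1 FRET substrate | Compound: 10 µM single point, 0.5% DMSO | Measured by: FRET fluorescence in CFP and YFP emission channels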
CendR NRP1 mod = alters CendR peptide binding to human NRP-1; O14786; FAM-RPARPAR peptide binding to NRP-1, fluorescence polarization; inhibition, % at 25 µM; 360,000 tested, 0.85% active; AID 602438;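 active means inhibition or corrected inhibition above about 18%, plus a signal ratio from 0.5 to 1.5, limit read from the data, passing the limit was not always enough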
Target sequence (O14786 whole entry, looked up): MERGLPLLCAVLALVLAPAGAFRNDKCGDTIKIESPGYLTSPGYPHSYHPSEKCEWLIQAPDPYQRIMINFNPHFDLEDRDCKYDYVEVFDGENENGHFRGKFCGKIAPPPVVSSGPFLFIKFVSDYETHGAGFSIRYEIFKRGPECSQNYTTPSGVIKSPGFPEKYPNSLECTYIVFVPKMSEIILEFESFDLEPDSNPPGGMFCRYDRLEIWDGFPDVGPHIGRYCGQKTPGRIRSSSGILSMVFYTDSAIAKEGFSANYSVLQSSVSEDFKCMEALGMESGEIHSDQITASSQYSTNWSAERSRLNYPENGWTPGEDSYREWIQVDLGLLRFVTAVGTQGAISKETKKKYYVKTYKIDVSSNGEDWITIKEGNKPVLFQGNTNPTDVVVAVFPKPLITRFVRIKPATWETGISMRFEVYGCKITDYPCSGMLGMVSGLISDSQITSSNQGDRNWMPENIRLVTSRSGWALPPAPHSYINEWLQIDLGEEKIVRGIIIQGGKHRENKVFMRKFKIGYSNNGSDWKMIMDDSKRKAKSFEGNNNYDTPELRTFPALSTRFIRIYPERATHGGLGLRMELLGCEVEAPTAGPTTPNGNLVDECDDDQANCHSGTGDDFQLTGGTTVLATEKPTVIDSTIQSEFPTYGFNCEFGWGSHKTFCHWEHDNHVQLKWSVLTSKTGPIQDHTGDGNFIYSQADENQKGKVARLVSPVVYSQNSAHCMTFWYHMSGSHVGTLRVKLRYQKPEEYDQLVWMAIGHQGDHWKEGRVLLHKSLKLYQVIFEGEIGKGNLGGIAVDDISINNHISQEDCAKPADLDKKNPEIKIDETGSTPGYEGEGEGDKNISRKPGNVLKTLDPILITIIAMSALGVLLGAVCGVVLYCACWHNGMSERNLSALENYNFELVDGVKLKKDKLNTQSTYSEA
SENP6 block = SENP6 protease inhibition; Recombinant SENP6 catalytic domain, aminoluciferin luminescence; inhibition, % at 10 µM; 330,000 tested, 1.8% active; AID 2599;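 active means inhibition above about 50% at the single tested dose, limit read from the data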
SENP7 inh = SENP7 protease inhibition; Q9BQF6; recombinant SENP7, Z-RLRGG-aminoluciferin luminescence, 40 min; inhibition, % at 5 µM; 330,000 tested, 1.5% active; AID 434973;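 active means inhibition above about 50% at the single test dose, limit read from the data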
SENP8 block-1 = blocks the human protease SENP8; Q96LD8; inhibition, % at 10 µM; 330,000 tested, 1.2% active; purified SENP8, Z-RLRGG-aminoluciferin cleavage, luminescence; AID 2540; in the data active means inhibition above about 50%
SENP8 block-2 = blocks human SENP8 cleavage of Nedd8 substrate; AID 602440; 360,000 tested, 0.64% active; inhibition, % at 20 µM; Q96LD8; recombinant SENP8, Nedd8 substrate fluorescence; in the data active means inhibition mostly above about 40%, no sharp cut-off; inactive means mostly below about 27%
A number is an active result; – = inactive; · = no result shown.

SMILES	SENP1 inh	CendR NRP1 mod	SENP6 block	SENP7 inh	SENP8 block-1	SENP8 block-2
Nc1ccc2oc(-c3cccc4ccccc34)nc2c1	–	–	–	–	–	–
CC(C)C[C@H]1COCCS(=O)(=O)N1Cc1ccccc1F	–	25.3	–	–	–	–
O=C(NCc1ccccn1)C1CCCN(S(=O)(=O)c2cc(Cl)ccc2Cl)C1 (stereo unspecified)	–	–	·	·	·	43
COc1c(N)c2c(c([N+](=O)[O-])c1OC)C(=O)OC2	–	–	·	·	·	–
COCCN1C(=O)CN(S(C)(=O)=O)CC1(C)C(=O)NCc1ccccc1 (stereo unspecified)	–	–	·	·	·	–
Cc1c(NC(=O)c2ccc(-c3ccccc3)cc2)cccc1C(=O)O	–	–	99	96	93	–
Cc1ccc(-c2noc(-c3cc4ccccc4oc3=O)n2)cc1	–	–	–	–	–	–
CCOC(=O)CCC(NC(=O)CCCC(=O)NC(CCC(=O)OCC)C(=O)OCC)C(=O)OCC (stereo unspecified)	–	22.2	–	–	–	–
O=C(CCC(NC(=O)OCc1ccccc1)C(=O)O)OCc1ccccc1 (stereo unspecified)	–	–	–	–	–	–
Clc1ccc(-n2nnc(-c3ncc[nH]3)n2)cc1Cl	–	–	–	–	–	–
COc1ccc(Nc2c(CCc3ccccc3)nc3nc(C)cc(C)n23)cc1	–	–	·	·	·	–
O=C(CN1C(=O)c2ccccc2C1=O)NC1CCC(O)CC1 (stereo unspecified)	–	25	–	–	–	–
CN(c1ccc(OCC(=O)OCC(=O)Nc2ccc([N+](=O)[O-])cc2)cc1)S(=O)(=O)c1cccs1	–	32	·	·	·	–
CC(Sc1nnc(-c2cccnc2)o1)C(=O)NC1CCCC1 (stereo unspecified)	–	22.1	–	–	–	–
CNc1snc(C)c1C(=O)OC(C)C(=O)Nc1ccc(F)cc1 (stereo unspecified)	–	–	–	–	–	–
CCc1nc2c(OCc3ccc(Cl)cc3)cccn2c1N(C=O)Cc1ccc(OC)cc1	–	–	·	·	·	–
COc1cc(C2C3=C(COC3=O)Oc3cc4c(cc32)OCO4)cc(OC)c1OC (stereo unspecified)	–	–	·	·	·	43.5
O=C(O)COCc1nc2ccccc2s1	–	–	–	–	–	–
O=C(CCSc1nnc2ccccn12)Nc1ccc2c(c1)OCO2	–	23	–	–	–	–
COc1ccc(-c2noc(COc3ccc4c(c3)OCO4)n2)cc1	–	–	–	–	–	–
FC(F)(F)C1=Nc2cccc3cccc(c23)N1	–	38.4	–	–	–	61.6
O=C(NCc1ccccc1)C(CCc1ccccc1)n1c(=O)c(-c2ccccc2)nc2ccccc21 (stereo unspecified)	–	–	·	·	·	–
Cc1ccc(OC(C)C(=O)Nc2ccc(Cl)cn2)c([N+](=O)[O-])n1 (stereo unspecified)	–	–	–	–	–	–
CC(=O)NC1C(=O)N(CCc2ccccc2)c2ccc(Br)cc21 (stereo unspecified)	–	34.8	·	·	·	–
Cn1c(=O)c2[nH]c(CCCc3ccc([N+](=O)[O-])cc3)nc2n(C)c1=O	–	30	·	·	·	–
SMILES	SENP1 inh	CendR NRP1 mod	SENP6 block	SENP7 inh	SENP8 block-1	SENP8 block-2
O=C1CC/C=C\C[C@@H](CC(=O)N(CCO)Cc2ccccc2)C(=O)NCCO1	–	25.7	–	–	–	–
Cc1ccn2cc(-c3ccc(O)c(O)c3)nc2c1	–	–	67.4	67.0	55.8	–
CCCNC(=O)c1ccc(N2CCC3(CC2)CC(c2ccccc2)=NO3)c([N+](=O)[O-])c1	–	–	–	–	–	–
CCOC(=O)c1ccc(N/C=C/C(=O)c2ccc(OC)c(OC)c2)cc1	–	–	–	–	–	–
O=C1C=C(OCCF)CC(c2ccccc2C(F)(F)F)O1 (stereo unspecified)	–	–	·	·	·	–
CCOc1ccc(/C=C2\SC(=S)N(NS(=O)(=O)c3ccc(C)cc3)C2=O)cc1OC	–	–	–	–	–	43
